In brackets after ≈: the same amount, converted by molar mass. Activity calls are given as the source filed them. The rule behind the calls is not given here.
Legend:
Serratia marcescens [1] = assay: Antibacterial activity against Serratia marcescens ATCC 13880 measured after 18 hrs by CLSI broth dilution method; assay type: functional; details: ATCC 13880, 18 h
Summary of the method: (§1)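 Broth MIC in Mueller-Hinton II broth following CLSI, compounds dissolved in DMSO. Strains subcultured twice on tryptic soy agar before testing. Growth read after 35 °C, 18 h.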

Proteus mirabilis [2] = assay: Antibacterial activity against Proteus mirabilis ATCC 12453 assessed as diameter of zone inhibition measured after 18 hrs by CLSI disc diffusion method; assay type: functional
Summary of the method: (§2)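 Disc diffusion on Mueller-Hinton II agar. Compounds dissolved in DMSO. Strains stored at -80 °C and subcultured twice on tryptic soy agar before testing. Inhibition zones read after 35 °C, 18 h.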

[3] = tested on: Stenotrophomonas maltophilia; assay: Antibacterial activity against Stenotrophomonas maltophilia ATCC 13637 assessed as fold reduction of MIC in presence of efflux pump inhibitor PAbetaN incubated for 18 hrs by broth microdilution method; assay type: functional
Summary of the method: (§3)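 MICs determined with and without PAβN at 50 mg/L in Mueller-Hinton broth containing 1 mM MgSO₄. 2-fold serial dilutions per CLSI. Fold change taken from the paired MICs after 35 °C, 18 h.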

Enterobacter cloacae [4] = assay: Antibacterial activity against Enterobacter cloacae DSM 6234 assessed as fold reduction of MIC in presence of efflux pump inhibitor PAbetaN incubated for 18 hrs by broth microdilution method; assay type: functional; summary of the method: as §3
Candida albicans = assay: Antifungal activity against Candida albicans ATCC 90028 assessed as diameter of zone inhibition incubated for 24 hrs by CLSI disc diffusion method; assay type: functional
Summary of the method: (§4)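 Yeast disc diffusion on Mueller-Hinton agar supplemented with 2% glucose and 0.5 mg/L methylene blue. Compounds in DMSO. Yeasts subcultured on Sabouraud dextrose agar before testing. Zones read after 35 °C, 24 h.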

[5] = tested on: Bordetella bronchiseptica; assay: Antibacterial activity against Bordetella bronchiseptica ATCC 4617 assessed as diameter of zone inhibition measured after 18 hrs by CLSI disc diffusion method; assay type: functional; summary of the method: as §2
Proteus mirabilis [6] = assay: Antibacterial activity against Proteus mirabilis ATCC 12453 assessed as fold reduction of MIC in presence of efflux pump inhibitor PAbetaN incubated for 18 hrs by broth microdilution method; assay type: functional; summary of the method: as §3
Pseudomonas aeruginosa [7] = assay: Antibacterial activity against Pseudomonas aeruginosa ATCC 27853 measured after 18 hrs by CLSI broth dilution method; assay type: functional; details: ATCC 27853, 18 h; summary of the method: as §1
Escherichia coli = assay: Antibacterial activity against Escherichia coli ATCC 25922 measured after 18 hrs by CLSI broth dilution method; assay type: functional; details: ATCC 25922, 18 h; summary of the method: as §1
Enterococcus faecium [8] = assay: Antibacterial activity against Enterococcus faecium ATCC 6057 assessed as diameter of zone inhibition measured after 18 hrs by CLSI disc diffusion method; assay type: functional; summary of the method: as §2
Pichia kudriavzevii = assay: Antifungal activity against Candida krusei ATCC 6258 assessed as decrease in fungal cell growth at 0.78 to 12.5 mg/L incubated for 24 hrs by CLSI broth dilution method; assay type: functional; details: ATCC 6258, 24 h
Summary of the method: (§5)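 Yeast broth dilution in RPMI 1640 with 2% glucose, compounds in DMSO. Yeasts pre-grown on Sabouraud dextrose agar. Growth read after 35 °C, 24 h.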

[9] = tested on: Meyerozyma guilliermondii; assay: Antifungal activity against Candida guilliermondii IBA 155 assessed as decrease in fungal cell growth at 0.78 to 12.5 mg/L incubated for 24 hrs by CLSI broth dilution method; assay type: functional; details: IBA 155, 24 h; summary of the method: as §5
Candida tropicalis [10] = assay: Antifungal activity against Candida tropicalis IBA 171 assessed as decrease in fungal cell growth at 0.78 to 12.5 mg/L incubated for 24 hrs by CLSI broth dilution method; assay type: functional; details: IBA 171, 24 h; summary of the method: as §5
Enterobacter cloacae [11] = assay: Antibacterial activity against Enterobacter cloacae DSM 6234 measured after 18 hrs by CLSI broth dilution method; assay type: functional; details: DSM 6234, 18 h; summary of the method: as §1
[12] = tested on: Staphylococcus epidermidis; assay: Antibacterial activity against Staphylococcus epidermidis ATCC 12228 measured after 18 hrs by CLSI broth dilution method; assay type: functional; details: ATCC 12228, 18 h; summary of the method: as §1
Proteus mirabilis [13] = assay: Antibacterial activity against Proteus mirabilis ATCC 12453 measured after 18 hrs by CLSI broth dilution method; assay type: functional; details: ATCC 12453, 18 h; summary of the method: as §1
Enterococcus faecalis [14] = assay: Antibacterial activity against Enterococcus faecalis ATCC 29212 assessed as diameter of zone inhibition measured after 18 hrs by CLSI disc diffusion method; assay type: functional; summary of the method: as §2
Enterococcus faecium [15] = assay: Antibacterial activity against Enterococcus faecium ATCC 6057 measured after 18 hrs by CLSI broth dilution method; assay type: functional; details: ATCC 6057, 18 h; summary of the method: as §1
Staphylococcus aureus [16] = assay: Antibacterial activity against Staphylococcus aureus ATCC 6538P assessed as diameter of zone inhibition measured after 18 hrs by CLSI disc diffusion method; assay type: functional; summary of the method: as §2
Klebsiella pneumoniae [17] = details: ATCC 13883
Enterococcus faecalis [18] = assay: Antibacterial activity against Enterococcus faecalis ATCC 29212 measured after 18 hrs by CLSI broth dilution method; assay type: functional; details: ATCC 29212, 18 h; summary of the method: as §1
Klebsiella pneumoniae [19] = assay: Antibacterial activity against Klebsiella pneumoniae ATCC 13883 assessed as fold reduction of MIC in presence of efflux pump inhibitor PAbetaN incubated for 18 hrs by broth microdilution method; assay type: functional; summary of the method: as §3
[20] = tested on: Staphylococcus epidermidis; assay: Antibacterial activity against Staphylococcus epidermidis ATCC 12228 assessed as diameter of zone inhibition measured after 18 hrs by CLSI disc diffusion method; assay type: functional; summary of the method: as §2
Acinetobacter baumannii [21] = assay: Antibacterial activity against Acinetobacter baumannii ATCC 19606 assessed as diameter of zone inhibition measured after 18 hrs by CLSI disc diffusion method; assay type: functional; summary of the method: as §2
Serratia marcescens [22] = assay: Antibacterial activity against Serratia marcescens ATCC 13880 assessed as fold reduction of MIC in presence of efflux pump inhibitor PAbetaN incubated for 18 hrs by broth microdilution method; assay type: functional; summary of the method: as §3
[23] = tested on: Meyerozyma guilliermondii; assay: Antifungal activity against Candida guilliermondii IBA 155 assessed as diameter of zone inhibition incubated for 24 hrs by CLSI disc diffusion method; assay type: functional; summary of the method: as §4
Staphylococcus aureus [24] = assay: Antibacterial activity against Staphylococcus aureus ATCC 6538P measured after 18 hrs by CLSI broth dilution method; assay type: functional; summary of the method: as §1
Bacillus subtilis = assay: Antibacterial activity against Bacillus subtilis ATCC 6633 assessed as diameter of zone inhibition measured after 18 hrs by CLSI disc diffusion method; assay type: functional; summary of the method: as §2
Pseudomonas aeruginosa [25] = assay: Antibacterial activity against Pseudomonas aeruginosa ATCC 27853 assessed as diameter of zone inhibition measured after 18 hrs by CLSI disc diffusion method; assay type: functional, organism-based; summary of the method: as §2
Candida tropicalis [26] = assay: Antifungal activity against Candida tropicalis IBA 171 assessed as diameter of zone inhibition incubated for 24 hrs by CLSI disc diffusion method; assay type: functional; summary of the method: as §4
Burkholderia cepacia = assay: Antibacterial activity against Burkholderia cepacia ATCC 25416 assessed as diameter of zone inhibition measured after 18 hrs by CLSI disc diffusion method; assay type: functional; summary of the method: as §2
[27] = tested on: Stenotrophomonas maltophilia; assay: Antibacterial activity against Stenotrophomonas maltophilia ATCC 13637 assessed as diameter of zone inhibition measured after 18 hrs by CLSI disc diffusion method; assay type: functional; summary of the method: as §2
Candida parapsilosis = assay: Antifungal activity against Candida parapsilosis ATCC 22019 assessed as decrease in fungal cell growth at 0.78 to 12.5 mg/L incubated for 24 hrs by CLSI broth dilution method; assay type: functional; details: Lodderomyces parapsilosis, ATCC 22019, 24 h; summary of the method: as §5
Acinetobacter baumannii [28] = assay: Antibacterial activity against Acinetobacter baumannii ATCC 19606 assessed as fold reduction of MIC in presence of efflux pump inhibitor PAbetaN incubated for 18 hrs by broth microdilution method; assay type: functional; summary of the method: as §3

Row | Compound | MIC (Serratia marcescens [1]) [µg/mL] | diameter of the inhibition zone (DIZ) (Proteus mirabilis [2]) | fold change (FC) [3] | fold change (FC) (Enterobacter cloacae [4]) | diameter of the inhibition zone (DIZ) (Candida albicans) | diameter of the inhibition zone (DIZ) [5] | fold change (FC) (Proteus mirabilis [6]) | MIC (Pseudomonas aeruginosa [7]) [µg/mL] | MIC (Escherichia coli) [µg/mL] | diameter of the inhibition zone (DIZ) (Enterococcus faecium [8]) | MIC (Pichia kudriavzevii) [µg/mL] | MIC [9] [µg/mL] | MIC (Candida tropicalis [10]) [µg/mL] | MIC (Enterobacter cloacae [11]) [µg/mL] | MIC [12] [µg/mL] | MIC (Proteus mirabilis [13]) [µg/mL] | diameter of the inhibition zone (DIZ) (Enterococcus faecalis [14]) | MIC (Enterococcus faecium [15]) [µg/mL] | diameter of the inhibition zone (DIZ) (Staphylococcus aureus [16]) [mm] | DIZ (Klebsiella pneumoniae [17]) | also measured
1 | C[Si]1(C)OB(O)c2cc(C=O)cc(F)c21 | > 400 | inactive | 8 | 16 | inactive | inactive | 4 | > 400 | > 400 | inactive | > 400 | > 400 | 200 (≈ 893 µM) | > 400 | 50 (≈ 223 µM) | > 400 | inactive | 200 (≈ 893 µM) | 22 | inactive | MIC (Enterococcus faecalis [18]): 400 µg/mL (≈ 1790 µM); fold change (FC) (Klebsiella pneumoniae [19]): 8; diameter of the inhibition zone (DIZ) [20]: 31 mm; diameter of the inhibition zone (DIZ) (Acinetobacter baumannii [21]): inactive; fold change (FC) (Serratia marcescens [22]): 8; diameter of the inhibition zone (DIZ) [23]: inactive; MIC (Staphylococcus aureus [24]): 25 µg/mL (≈ 112 µM); diameter of the inhibition zone (DIZ) (Bacillus subtilis): 22 mm; diameter of the inhibition zone (DIZ) (Pseudomonas aeruginosa [25]): inactive; diameter of the inhibition zone (DIZ) (Candida tropicalis [26]): inactive; diameter of the inhibition zone (DIZ) (Burkholderia cepacia): inactive; diameter of the inhibition zone (DIZ) [27]: inactive; MIC (Candida parapsilosis): 400 µg/mL (≈ 1790 µM); fold change (FC) (Acinetobacter baumannii [28]): 4
2 | C[Si]1(C)OB(O)c2c(C=O)cc(F)c(F)c21 | > 400 | inactive | 4 | 64 | 11 mm | inactive | 2 | > 400 | > 400 | inactive | > 400 | 400 (≈ 1650 µM) | 200 (≈ 826 µM) | > 400 | 100 (≈ 413 µM) | > 400 | inactive | 400 (≈ 1650 µM) | 21 | inactive | MIC (Enterococcus faecalis [18]): 400 µg/mL (≈ 1650 µM); fold change (FC) (Klebsiella pneumoniae [19]): 32; diameter of the inhibition zone (DIZ) [20]: 28 mm; diameter of the inhibition zone (DIZ) (Acinetobacter baumannii [21]): inactive; fold change (FC) (Serratia marcescens [22]): 2; diameter of the inhibition zone (DIZ) [23]: 12 mm; MIC (Staphylococcus aureus [24]): 50 µg/mL (≈ 207 µM); diameter of the inhibition zone (DIZ) (Bacillus subtilis): 18 mm; diameter of the inhibition zone (DIZ) (Pseudomonas aeruginosa [25]): inactive; diameter of the inhibition zone (DIZ) (Candida tropicalis [26]): 11 mm; diameter of the inhibition zone (DIZ) (Burkholderia cepacia): inactive; diameter of the inhibition zone (DIZ) [27]: inactive; MIC (Candida parapsilosis): 100 µg/mL (≈ 413 µM); fold change (FC) (Acinetobacter baumannii [28]): 2
3 | C[Si]1(C)OB(O)c2c(F)c(F)c(F)c(F)c21 | > 400 | 11 mm | 16 | 32 | 15 mm | 15 mm | 2 | > 400 | > 400 | 11 mm | 200 (≈ 800 µM) | 50 (≈ 200 µM) | 1.56 (≈ 6.24 µM) | > 400 | 100 (≈ 400 µM) | 400 (≈ 1600 µM) | 11 mm | 200 (≈ 800 µM) | 17 | inactive | MIC (Enterococcus faecalis [18]): 200 µg/mL (≈ 800 µM); fold change (FC) (Klebsiella pneumoniae [19]): 16; diameter of the inhibition zone (DIZ) [20]: 17 mm; diameter of the inhibition zone (DIZ) (Acinetobacter baumannii [21]): 12 mm; fold change (FC) (Serratia marcescens [22]): 4; diameter of the inhibition zone (DIZ) [23]: 14 mm; MIC (Staphylococcus aureus [24]): 25 µg/mL (≈ 100 µM); diameter of the inhibition zone (DIZ) (Bacillus subtilis): 20 mm; diameter of the inhibition zone (DIZ) (Pseudomonas aeruginosa [25]): inactive; diameter of the inhibition zone (DIZ) (Candida tropicalis [26]): 13 mm; diameter of the inhibition zone (DIZ) (Burkholderia cepacia): inactive; diameter of the inhibition zone (DIZ) [27]: 25 mm; MIC (Candida parapsilosis): 50 µg/mL (≈ 200 µM); fold change (FC) (Acinetobacter baumannii [28]): 4
